Compound activity as filed in PubChem.
ABCB1 inh: ABCB1 efflux pump inhibitors, primary screen, cell-based, multiplex, flow cytometry, ABCG2 counter-screen. inhibition, % at 6.6 µM. CCRF-Adr cells, JC-1 efflux. 190,000 tested, 0.067% active. ATP-dependent translocase ABCB1 (Homo sapiens), P08183; in the data active = inhibition above about 40%;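 also: 0% = vehicle and 100% = reference inhibitor; higher value means more JC-1 retained so stronger ABCB1 efflux block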
PMI activator: activators of human PMI, primary screen, biochemical, fluorescence intensity, near-Km mannose 6-phosphate; AID 1214, 2008; 190,000 tested, 0.005% active; purified human PMI, coupled resazurin fluorescence, 20 min; stronger effect = higher value; 1 = vehicle control, 0 substrate-free wells; Mannose-6-phosphate isomerase (Homo sapiens), P34949; activation factor at 20 µM;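 active = activation factor of 2 or more at 20 µM, relative to plate controls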
ABCG2 inh: ABCG2 efflux pump inhibitors, primary screen, multiplex with ABCB1, IgMXP3 cells, flow cytometry | Broad substrate specificity ATP-binding cassette transporter ABCG2 (Homo sapiens), Q9UNQ0 | JC-1 efflux | inhibition, % at 6.6 µM | 190,000 tested, 0.1% active;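 active = inhibition above 80%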;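 also: 0% = DMSO and 100% = nicardipine control wells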
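Test system: IgMXP3 cells (ABCG2) mixed with DDAO far-red-labelled CCRF-Adr cells (ABCB1). Reagent: JC-1 transporter substrate. Compound dosing: single test compound dose, 6.6 µM final. Times: 10 min compound exposure, 25 °C. Detection: flow cytometry of retained JC-1 fluorescence. Read-out basis: efflux inhibition in percent versus controls. Controls: nicardipine and DMSO wells.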
KCC2 mod: KCC2 cotransporter modulators, thallium flux, primary screen, cell-based, HEK293 KCC2, FluoZin-2 fluorescence, MLSMR; 190,000 tested, 2.2% active; AID 1456, 2008; KCC2 cells, thallium flux FluoZin-2 fluorescence; B-score of Tl+ flux slope (higher = more flux/activation; lower = inhibition) at 10 µM; Solute carrier family 12 member 5 (Homo sapiens), Q9H2X9;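 active = thallium flux slope and its plate-corrected score both differing from the plate sample mean at a set confidence after two filtering rounds, in either direction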;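 also: slope of fluorescence scaled to starting intensity during 10 to 20 s after thallium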
PMI act satM6P: human PMI activators, high substrate, primary screen, biochemical, fluorescence intensity, near-saturating mannose 6-phosphate; coupled PMI enzyme assay, resazurin fluorescence, 20 min; stronger effect = higher value; 1 = untreated enzyme, 0 = substrate-free blank; activation factor at 20 µM; 190,000 tested, 0.34% active; AID 1216, 2008;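 active = activation factor of 2 or more at 20 µM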
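Test system: Human PMI in coupled enzyme assay | Input: 15 ng/mL PMI | Medium: HEPES-buffered pH 7.4 with magnesium and detergent | Compound: One concentration, 20 µM, in 1% DMSO | Incubation: Enzyme reaction with compound 20 min at room temperature | Detection: Diaphorase-driven resazurin-to-resorufin fluorescence, excitation 544, emission 590 nm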
ROMK primary: ROMK potassium channel modulators, primary screen, cell-based, thallium flux, MLSMR library; ATP-sensitive inward rectifier potassium channel 1 (Homo sapiens), P48048; Tet-inducible ROMK, thallium flux fluorescence; actives lie on both sides; B-score at 10 µM; 130,000 tested, 2% active;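 active = signal ratio slope over the read window, or its plate-corrected B-score, at least 3 SD from the plate mean, either direction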;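 also: B-score of the F/F0 ratio slope over 7 to 12 s after thallium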
KCC2 secondary: KCC2 modulators in sodium-free buffer, confirmation, cell-based, HEK293 KCC2, thallium flux, secondary assay; shares compounds with KCC2 mod; FluoZin2 fluorescence; stronger effect = higher value; normalised thallium flux (F/F0 slope) at 10 µM; 3,700 tested, 15% active;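 active = thallium flux slope above the same plate's solvent-only control mean plus 3 SD; inconclusive = the two replicate wells disagree; inactive = no significant difference from solvent-only control wells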
KCC2 bumet counter: thallium flux persisting under bumetanide in KCC2 cells, confirmation, counter-screen for KCC2 modulator project, cell-based, HEK293 KCC2, FluoZin2, secondary assay 3; shares compounds with KCC2 mod; HEK293-KCC2 + bumetanide/ouabain; stronger effect = higher value; normalized thallium flux at 10 µM; 3,700 tested, 49% active;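 active = thallium entry rate above the same plate's blocked-transporter control wells by more than 3 SD; inconclusive = the two repeat wells disagree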;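 also: raw slope of fluorescence over initial fluorescence between 10 and 20 s after thallium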
KCC2 sec2: KCC2 modulators without ouabain present, confirmation, cell-based, HEK293 KCC2, thallium flux, FluoZin2, secondary assay 2; 3,700 tested, 23% active; AID 1715, 2009; normalized thallium flux at 10 µM; thallium flux FluoZin2 fluorescence; actives lie on both sides; F/F0 rise rate, 10–20 s post-thallium; shares compounds with KCC2 mod;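 active = thallium flux slope more than 3 SD above or below the plate's solvent-only control mean, mostly below; inconclusive = the two repeat wells disagreed; inactive = no significant shift from solvent-only controls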;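 also: raw slope with 0.1% DMSO as baseline and bumetanide as block control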
HEK293 Tl flux: thallium flux modulation in parental HEK cells, confirmation, counter-screen for KCC2 modulator project, cell-based, counterscreen 1; thallium flux rate (normalised fluorescence) at 10 µM; HEK293 parental cells, thallium flux FluoZin2, ouabain; baseline-ratio fluorescence slope, 10–20 s after thallium; shares compounds with KCC2 mod; 3,700 tested, 46% active;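 active = thallium flux rate significantly above the same plate's solvent-only control wells, beyond their mean plus 3 SD; inconclusive = the two replicate wells gave conflicting results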
KCC2 ouabain: KCC2 inhibitors and activators, ouabain retest, confirmation, HEK-KCC2 cells | shares compounds with KCC2 mod | HEK293-KCC2, thallium flux FluoZin2 fluorescence; bidirectional: low = inhibitor, high = activator | raw Tl+ flux slope (below DMSO = inhibition, above = activation) at 10 µM | 3,700 tested, 48% active;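 active = thallium flux slope beyond 3 SD from same-plate DMSO control mean in most replicates, usually higher, sometimes lower; inconclusive = repeat tests gave conflicting results; inactive = no significant difference from controls in most replicates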;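 also: slope of initial-normalized fluorescence between seconds 10 and 20 after thallium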
HEK293 Tl flux2: native HEK Tl+ uptake effects, second counter-screen – HEK cells, counterscreen 2, counter-screen for KCC2 modulator project, confirmation | HEK293 parental, thallium flux FluoZin-2 fluorescence slope | 3,700 tested, 33% active | shares compounds with KCC2 mod | thallium flux slope at 10 µM | AID 1718, 2009;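 active = thallium flux slope above the same plate's solvent-control mean plus 3 SD in both duplicate wells; inconclusive = duplicate wells that disagreed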;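 also: run without ouabain in cells lacking the KCC2 cotransporter; slope of fluorescence scaled to its starting value between 10 and 20 s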
Numbers without * were called inactive. Most compounds without a hit are left out; they make up all but 3.3% or so of the library.

Results for CC(C)(C)c1ccc(C(=O)NNC(=O)C2CCCCC2)cc1 ?
ABCB1 inh: 1; PMI activator: 0.9; ABCG2 inh: 6; KCC2 mod: 0.95; PMI act satM6P: 0.9

How did Cc1cccc(-c2noc(CCCC(=O)Nc3cccnc3)n2)c1 do in these assays?
ABCB1 inh: 0; PMI activator: 0.9; ABCG2 inh: 3; KCC2 mod: -5.1*; PMI act satM6P: 1; KCC2 secondary: 0.0069; KCC2 bumet counter: 0.0045; KCC2 sec2: 0.031; HEK293 Tl flux: 0.0083; KCC2 ouabain: 0.019; HEK293 Tl flux2: 0.011

How did CCCCNC(=S)N=Nc1c(O)[nH]c2ccccc12 do in these assays?
ABCB1 inh: 0; PMI activator: 0.9; ABCG2 inh: 14; KCC2 mod: 25*; PMI act satM6P: 1; ROMK primary: -0.036; KCC2 secondary: inconclusive; KCC2 bumet counter: 0.049*; KCC2 sec2: inconclusive; HEK293 Tl flux: 0.035*; KCC2 ouabain: 0.04*; HEK293 Tl flux2: 0.025*

How did Cc1cc(/C(N)=N/OC(=O)Nc2ccc(Cl)cc2)no1 do in these assays?
KCC2 mod: -0.68; ROMK primary: -1

What do the screens show for `CN(C)S(=O)(=O)c1cccc(NC(=S)N/N=C/c2ccco2)c1`?
KCC2 mod: 6.3*; KCC2 secondary: 0.0067; KCC2 bumet counter: 0.0075*; KCC2 sec2: 0.027; HEK293 Tl flux: 0.0094*; KCC2 ouabain: 0.019; HEK293 Tl flux2: 0.012*

How did N#CCSc1nnc(Cc2ccc3c(c2)OCO3)o1 do in these assays?
ABCB1 inh: 1; PMI activator: 1.4; ABCG2 inh: 2; KCC2 mod: -0.58; PMI act satM6P: 1.2

How did COc1ccc(NC(=O)C(C)N2C(=O)c3ccccc3C2=O)cc1S(=O)(=O)N1CCOCC1 (configuration not stated) do in these assays?
ABCB1 inh: 0; PMI activator: 1; ABCG2 inh: 0; KCC2 mod: 0.18; PMI act satM6P: 1.1; ROMK primary: 1

What do the screens show for `COCCNc1nc2nonc2nc1N(C)Cc1cccc2cnccc12`?
ABCB1 inh: 1; ABCG2 inh: 8; KCC2 mod: -3.1*; KCC2 secondary: 0.0066; KCC2 bumet counter: 0.0049; KCC2 sec2: 0.028; HEK293 Tl flux: 0.0079; KCC2 ouabain: inconclusive; HEK293 Tl flux2: 0.011

How did O=C(Nc1nc2c(s1)CN(Cc1ccccc1)CC2)C1CCCC1 do in these assays?
ABCB1 inh: 0; PMI activator: 0.9; ABCG2 inh: 2; KCC2 mod: -3*; PMI act satM6P: 0.6; ROMK primary: -0.21; KCC2 secondary: 0.0082; KCC2 bumet counter: 0.0059; KCC2 sec2: 0.033; HEK293 Tl flux: 0.0075; KCC2 ouabain: inconclusive; HEK293 Tl flux2: 0.011

What do the screens show for `O=c1cc(C23CC4CC(CC(C4)C2)C3)[nH][nH]1`?
ABCB1 inh: 0; PMI activator: 0.9; ABCG2 inh: 0; KCC2 mod: 2.4; PMI act satM6P: 0.9; ROMK primary: -0.81

How did Cc1ccc(OCC(=O)NC(=S)Nc2ccc3c4c(cccc24)CC3)cc1 do in these assays?
ABCB1 inh: 0; PMI activator: 1; ABCG2 inh: 0; KCC2 mod: 13*; PMI act satM6P: 1; ROMK primary: 1.5; KCC2 secondary: 0.01; KCC2 bumet counter: 0.014*; KCC2 sec2: 0.035; HEK293 Tl flux: 0.012*; KCC2 ouabain: inconclusive; HEK293 Tl flux2: 0.011

Results for O=C(COC(=O)CCCSc1nc2ccccc2[nH]1)NC(=O)NC1CCCC1 ?
ABCB1 inh: 0; PMI activator: 1; ABCG2 inh: 1; KCC2 mod: -0.9; PMI act satM6P: 1; KCC2 secondary: 0.0092; KCC2 bumet counter: 0.0053; KCC2 sec2: 0.033; HEK293 Tl flux: inconclusive; KCC2 ouabain: 0.02; HEK293 Tl flux2: 0.01

What do the screens show for `CCOC(=O)c1csc(-c2snnc2C)n1`?
KCC2 mod: 3.9

How did O=C(NN=C(Cc1ccccc1)Cc1ccccc1)c1ccccc1O do in these assays?
ABCB1 inh: 0; PMI activator: 1.2; ABCG2 inh: 1; KCC2 mod: 23*; PMI act satM6P: 1.2; ROMK primary: 0.88; KCC2 secondary: inconclusive; KCC2 bumet counter: 0.062*; KCC2 sec2: 0.05*; HEK293 Tl flux: 0.037*; KCC2 ouabain: 0.049*; HEK293 Tl flux2: 0.031*
